According to ChEMBL document CHEMBL1133683, “beta-Turned dipeptoids as potent and selective CCK(1) receptor antagonists” (J Med Chem, 2000):

Assays:
Rattus norvegicus = organism: Rattus norvegicus; test: Inhibition of CCK-8-stimulated amylase release from pancreatic acinar cells; assay type: functional, cell-based
How it was run: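 Pancreatic acini prepared by collagenase digestion (70 U/mL, three 10-min incubations at 37 °C under O2). Acini incubated 30 min at 37 °C under pure O2 with agitation. Amylase release was stimulated by 0.1 nM CCK-8 and expressed as percent of acinar amylase released. Percent inhibition was calculated across increasing drug concentrations, and IC50 is given with a range.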

[1] = molecular target: T1, Gastrin/cholecystokinin type B receptor (Rattus norvegicus, UniProt P30553); test: In vitro inhibition of [3H]propionyl-CCK-8 binding to rat cerebral cortex membranes at Cholecystokinin type B receptor.; assay type: cell membranes, Membrane
T1 sequence (P30553 whole entry): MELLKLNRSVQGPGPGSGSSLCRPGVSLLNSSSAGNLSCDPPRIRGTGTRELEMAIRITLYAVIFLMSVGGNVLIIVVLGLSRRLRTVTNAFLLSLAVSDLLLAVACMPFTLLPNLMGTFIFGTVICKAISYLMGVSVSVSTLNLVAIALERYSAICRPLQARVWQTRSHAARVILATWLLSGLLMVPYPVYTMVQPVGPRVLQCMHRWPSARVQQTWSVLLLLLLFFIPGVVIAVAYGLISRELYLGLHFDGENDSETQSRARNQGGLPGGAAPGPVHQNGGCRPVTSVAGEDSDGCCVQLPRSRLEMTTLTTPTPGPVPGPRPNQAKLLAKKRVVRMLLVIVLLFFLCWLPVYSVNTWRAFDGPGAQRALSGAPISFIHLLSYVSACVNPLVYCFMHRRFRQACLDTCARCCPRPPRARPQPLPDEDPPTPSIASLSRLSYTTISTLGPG
How it was run: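 Rat cerebral cortex homogenized in 50 mM Tris-HCl pH 7.4 with 5 mM MgCl2 and spun twice (100000g, 35 min, 4 °C). Membranes (0.45 mg protein/tube) incubated with 1 nM [3H]pCCK-8 in the same buffer plus bacitracin 0.2 mg/mL, 60 min at 25 °C. Nonspecific binding defined with 1 μM CCK-8. Seven test concentrations in duplicate, at least three experiments, mean ± SEM.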

[2] = molecular target: T2, Cholecystokinin receptor type A (Rattus norvegicus, UniProt P30551); test: In vitro inhibition of [3H]propionyl-CCK-8 binding to rat pancreatic membranes at Cholecystokinin type A receptor.; assay type: cell membranes, Membrane
T2 sequence (P30551 whole entry): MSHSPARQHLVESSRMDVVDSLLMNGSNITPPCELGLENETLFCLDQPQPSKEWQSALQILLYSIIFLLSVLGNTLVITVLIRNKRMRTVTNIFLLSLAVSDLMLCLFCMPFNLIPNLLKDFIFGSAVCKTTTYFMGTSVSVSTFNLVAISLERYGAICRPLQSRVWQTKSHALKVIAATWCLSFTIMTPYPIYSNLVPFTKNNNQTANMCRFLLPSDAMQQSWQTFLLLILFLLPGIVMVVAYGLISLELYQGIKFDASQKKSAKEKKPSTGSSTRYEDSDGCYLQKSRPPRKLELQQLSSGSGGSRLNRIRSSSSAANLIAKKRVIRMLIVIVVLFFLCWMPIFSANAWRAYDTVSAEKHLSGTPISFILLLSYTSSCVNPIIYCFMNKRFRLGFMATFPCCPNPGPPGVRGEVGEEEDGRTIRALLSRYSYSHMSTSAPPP
How it was run: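 Rat pancreas homogenized in Pipes-HCl pH 6.5 with 30 mM MgCl2 and spun twice (50000g, 10 min, 4 °C). Membranes (0.2 mg protein/tube) incubated with 0.5 nM [3H]pCCK-8 in the same buffer plus bacitracin and soybean trypsin inhibitor (0.2 mg/mL each), 120 min at 25 °C. Nonspecific binding defined with 1 μM CCK-8. Seven concentrations in duplicate, ≥3 experiments, mean ± SEM.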

SMILES	IC50 (Rattus norvegicus) [nM]	IC50 [1] [nM]	IC50 [2] [nM]
O=C(N[C@@H]1C[C@H]2c3[nH]c4ccccc4c3C[C@H](C(=O)N[C@@H](Cc3ccccc3)C(=O)O)N2C1=O)OCc1ccccc1	1.2	202	1.73
COC(=O)[C@H](Cc1ccccc1)NC(=O)[C@H]1Cc2c([nH]c3ccccc23)[C@@H]2C[C@@H](NC(=O)OCc3ccccc3)C(=O)N12		5630	450
COC(=O)C[C@@H](Cc1ccccc1)NC(=O)[C@H]1Cc2c([nH]c3ccccc23)[C@@H]2C[C@@H](NC(=O)OCc3ccccc3)C(=O)N12		4910	> 1000
NC(=O)[C@H](Cc1ccccc1)NC(=O)[C@@H]1Cc2c([nH]c3ccccc23)[C@H]2C[C@H](NC(=O)OCc3ccccc3)C(=O)N21		> 10000	> 1000
COC(=O)[C@@H](Cc1ccccc1)NC(=O)[C@@H]1Cc2c([nH]c3ccccc23)[C@H]2C[C@H](NC(=O)OCc3ccccc3)C(=O)N21		> 10000	> 1000
O=C(O)C[C@@H](Cc1ccccc1)NC(=O)[C@H]1Cc2c([nH]c3ccccc23)[C@@H]2C[C@@H](NC(=O)OCc3ccccc3)C(=O)N12		> 10000	> 1000
COC(=O)[C@@H](Cc1ccccc1)NC(=O)[C@H]1Cc2c([nH]c3ccccc23)[C@@H]2C[C@@H](NC(=O)OCc3ccccc3)C(=O)N12		> 10000	> 1000
O=C(N[C@H]1C[C@@H]2c3[nH]c4ccccc4c3C[C@@H](C(=O)N[C@@H](Cc3ccccc3)C(=O)O)N2C1=O)OCc1ccccc1	6	> 10000	4.7
O=C(O)C[C@H](Cc1ccccc1)NC(=O)[C@@H]1Cc2c([nH]c3ccccc23)[C@H]2C[C@H](NC(=O)OCc3ccccc3)C(=O)N21		> 10000	
O=C(N[C@@H]1C[C@H]2c3[nH]c4ccccc4c3C[C@H](C(=O)N[C@H](Cc3ccccc3)C(=O)O)N2C1=O)OCc1ccccc1		3720	> 1000
O=C(O)C[C@H](Cc1ccccc1)NC(=O)[C@H]1Cc2c([nH]c3ccccc23)[C@@H]2C[C@@H](NC(=O)OCc3ccccc3)C(=O)N12		> 10000	97.8
COC(=O)C[C@H](Cc1ccccc1)NC(=O)[C@H]1Cc2c([nH]c3ccccc23)[C@@H]2C[C@@H](NC(=O)OCc3ccccc3)C(=O)N12		> 10000	> 1000
NC(=O)[C@@H](Cc1ccccc1)NC(=O)[C@@H]1Cc2c([nH]c3ccccc23)[C@H]2C[C@H](NC(=O)OCc3ccccc3)C(=O)N21		> 10000	> 1000
O=C(O)C[C@@H](Cc1ccccc1)NC(=O)[C@@H]1Cc2c([nH]c3ccccc23)[C@H]2C[C@H](NC(=O)OCc3ccccc3)C(=O)N21		2700	
CN1C(=O)[C@@H](NC(=O)c2cc3ccccc3[nH]2)N=C(c2ccccc2)c2ccccc21 [DEVAZEPIDE]	2.5		
COC(=O)[C@H](Cc1ccccc1)NC(=O)[C@@H]1Cc2c([nH]c3ccccc23)[C@H]2C[C@H](NC(=O)OCc3ccccc3)C(=O)N21		> 10000	47.5
O=C(N[C@H]1C[C@@H]2c3[nH]c4ccccc4c3C[C@@H](C(=O)N[C@H](Cc3ccccc3)C(=O)O)N2C1=O)OCc1ccccc1		> 10000	54.6
